In ChEMBL document CHEMBL3627681, “Synthesis and biological evaluation of 1,3-diaryl pyrazole derivatives as potential antibacterial and anti-inflammatory agents” (2015):
Values after ≈ are worked out from the molar mass of the structure shown.

Legend:
[1] = tested on: Mus musculus; assay: Antiinflammatory activity in mouse assessed as inhibition of xylene-induced ear edema at 50 mg/kg, ip administered 30 mins before xylene challenge relative to control; assay type: functional
Procedure, shortened: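 Mice received compound freshly dissolved in DMSO, 50 mg/kg ip at 0.05 mL/20 g body weight; vehicle controls got DMSO alone. After 30 min, 20 µL xylene was applied to the right ear. After a further 30 min, 7 mm plugs were cut from treated and untreated ears and edema taken as their weight difference. Result is % edema reduction versus vehicle controls.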

[2] = tested on: Escherichia coli; assay: Antibacterial activity against Escherichia coli KCTC 1924 after 24 hrs by two-fold serial dilution method; assay type: functional; conditions: KCTC 1924, 24 h
Procedure, shortened: (§1)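 Broth microdilution in Mueller-Hinton broth over final concentrations of 64–0.5. Bacteria were grown to mid-log phase and diluted 1000-fold, then inoculated at 10⁵ CFU/mL. Compounds were dissolved in DMSO, with final DMSO at most 0.05%. Plates were incubated 24 h at 37 °C and growth read as absorbance at 650 nm. MIC is the concentration giving complete growth inhibition. Three independent runs.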

[3] = tested on: Staphylococcus aureus; assay: Antibacterial activity against Staphylococcus aureus RN4220 after 24 hrs by two-fold serial dilution method; assay type: functional; conditions: RN4220, 24 h
Procedure, shortened: (§2)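 Broth microdilution in Mueller-Hinton broth. Bacteria grown to mid-log phase, diluted 1000-fold, and inoculated at 10⁵ CFU/mL. Test compounds in DMSO, final DMSO not above 0.05%, final concentrations 64-0.5 µg/mL. Incubation 24 h at 37 °C, growth read as absorbance at 650 nm. MIC taken as the lowest concentration giving complete growth inhibition. Run three times.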

[4] = tested on: Staphylococcus aureus; assay: Ratio of moxifloxacin MIC to compound MIC for quinolone-resistant Staphylococcus aureus CCARM 3519 after 24 hrs by two-fold serial dilution method; assay type: functional
[5] = tested on: Staphylococcus aureus; assay: Antibacterial activity against quinolone-resistant Staphylococcus aureus CCARM 3519 after 24 hrs by two-fold serial dilution method; assay type: functional; conditions: CCARM 3519, 24 h; procedure, shortened: as §2
[6] = tested on: Pseudomonas aeruginosa; assay: Antibacterial activity against Pseudomonas aeruginosa 2004 after 24 hrs by two-fold serial dilution method; assay type: functional; conditions: Pseudomonas aeruginosa, 2004, 24 h; procedure, shortened: as §1
[7] = tested on: Staphylococcus aureus; assay: Antibacterial activity against quinolone-resistant Staphylococcus aureus CCARM 3505 after 24 hrs by two-fold serial dilution method; assay type: functional; conditions: CCARM 3505, 24 h; procedure, shortened: as §2
[8] = tested on: Escherichia coli; assay: Antibacterial activity against Escherichia coli CCARM 1356 after 24 hrs by two-fold serial dilution method; assay type: functional; conditions: CCARM 1356, 24 h; procedure, shortened: as §1
[9] = tested on: Staphylococcus aureus; assay: Ratio of gatifloxacin MIC to compound MIC for quinolone-resistant Staphylococcus aureus CCARM 3519 after 24 hrs by two-fold serial dilution method; assay type: functional
[10] = tested on: Staphylococcus aureus; assay: Antibacterial activity against methicillin-resistant Staphylococcus aureus CCARM 3167 after 24 hrs by two-fold serial dilution method; assay type: functional; conditions: CCARM 3167, 24 h; procedure, shortened: as §2
[11] = tested on: Staphylococcus aureus; assay: Antibacterial activity against Staphylococcus aureus 503 after 24 hrs by two-fold serial dilution method; assay type: functional; conditions: Staphylococcus aureus, 503, 24 h; procedure, shortened: as §2
[12] = tested on: Staphylococcus aureus; assay: Antibacterial activity against Staphylococcus aureus 209 after 24 hrs by two-fold serial dilution method; assay type: functional; conditions: Staphylococcus aureus, 209, 24 h; procedure, shortened: as §2
[13] = tested on: Salmonella typhimurium; assay: Antibacterial activity against Salmonella typhimurium 2421 after 24 hrs by two-fold serial dilution method; assay type: functional, Salmonella enterica subsp. enterica serovar Typhimurium; conditions: Salmonella enterica, 2421, 24 h; procedure, shortened: as §1
[14] = tested on: Pseudomonas aeruginosa; assay: Antibacterial activity against Pseudomonas aeruginosa 2742 after 24 hrs by two-fold serial dilution method; assay type: functional; conditions: Pseudomonas aeruginosa, 2742, 24 h; procedure, shortened: as §1
[15] = tested on: Candida albicans; assay: Antifungal activity against Candida albicans 7535 by two-fold serial dilution method; assay type: functional
[16] = tested on: Staphylococcus aureus; assay: Ratio of moxifloxacin MIC to compound MIC for quinolone-resistant Staphylococcus aureus CCARM 3505 after 24 hrs by two-fold serial dilution method; assay type: functional
[17] = tested on: Streptococcus mutans; assay: Antibacterial activity against Streptococcus mutans 3065 after 24 hrs by two-fold serial dilution method; assay type: functional; conditions: Streptococcus mutans, 3065, 24 h; procedure, shortened: as §1
[18] = tested on: Staphylococcus aureus; assay: Antibacterial activity against methicillin-resistant Staphylococcus aureus CCARM 3506 after 24 hrs by two-fold serial dilution method; assay type: functional; conditions: CCARM 3506, 24 h; procedure, shortened: as §2
[19] = tested on: Escherichia coli; assay: Ratio of moxifloxacin MIC to compound MIC for Escherichia coli CCARM 1356 after 24 hrs by two-fold serial dilution method; assay type: functional
[20] = tested on: Staphylococcus aureus; assay: Ratio of gatifloxacin MIC to compound MIC for quinolone-resistant Staphylococcus aureus CCARM 3505 after 24 hrs by two-fold serial dilution method; assay type: functional
[21] = tested on: Staphylococcus aureus; assay: Ratio of oxacillin MIC to compound MIC for methicillin-resistant Staphylococcus aureus CCARM 3506 after 24 hrs by two-fold serial dilution method; assay type: functional
[22] = tested on: Staphylococcus aureus; assay: Ratio of norfloxacin MIC to compound MIC for methicillin-resistant Staphylococcus aureus CCARM 3506 after 24 hrs by two-fold serial dilution method; assay type: functional
[23] = tested on: Escherichia coli; assay: Ratio of gatifloxacin MIC to compound MIC for Escherichia coli CCARM 1356 after 24 hrs by two-fold serial dilution method; assay type: functional

SMILES | inhibition in vivo at 50 mg/kg [1] [%] | MIC [2] [µg/mL] | MIC [3] [µg/mL] | Ratio [4] | MIC [5] [µg/mL] | MIC [6] [µg/mL] | MIC [7] [µg/mL] | MIC [8] [µg/mL] | Ratio [9] | MIC [10] [µg/mL] | MIC [11] [µg/mL] | MIC [12] [µg/mL] | MIC [13] [µg/mL] | MIC [14] [µg/mL] | MIC [15] [µg/mL] | Ratio [16] | MIC [17] [µg/mL] | MIC [18] [µg/mL] | Ratio [19] | Ratio [20] | further results
Cc1ccc(-c2nn(-c3ccc([N+](=O)[O-])cc3[N+](=O)[O-])cc2/C=N/NC(=N)N)cc1 | 87.4 | 2 (≈ 4.9 µM) | 2 (≈ 4.9 µM) | 2 | 2 (≈ 4.9 µM) | > 64 | 2 (≈ 4.9 µM) | 4 (≈ 9.79 µM) | 2 | 2 (≈ 4.9 µM) | 2 (≈ 4.9 µM) | 2 (≈ 4.9 µM) | 4 (≈ 9.79 µM) | > 64 | 2 (≈ 4.9 µM) | 2 | 4 (≈ 9.79 µM) | 2 (≈ 4.9 µM) | – | – | –
N=C(N)N/N=C/c1cn(-c2ccc([N+](=O)[O-])cc2[N+](=O)[O-])nc1-c1ccc(Cl)cc1 | 71.5 | 2 (≈ 4.66 µM) | 2 (≈ 4.66 µM) | 2 | 2 (≈ 4.66 µM) | > 64 | 2 (≈ 4.66 µM) | 8 (≈ 18.7 µM) | 2 | 2 (≈ 4.66 µM) | 2 (≈ 4.66 µM) | 2 (≈ 4.66 µM) | 4 (≈ 9.33 µM) | > 64 | 2 (≈ 4.66 µM) | 2 | 4 (≈ 9.33 µM) | 2 (≈ 4.66 µM) | 16 | 4 | –
N=C(N)N/N=C/c1cn(-c2ccc([N+](=O)[O-])cc2[N+](=O)[O-])nc1-c1cccc(Cl)c1 | 82.4 | 2 (≈ 4.66 µM) | 1 (≈ 2.33 µM) | 2 | 2 (≈ 4.66 µM) | > 64 | 2 (≈ 4.66 µM) | 4 (≈ 9.33 µM) | 2 | 2 (≈ 4.66 µM) | 2 (≈ 4.66 µM) | 2 (≈ 4.66 µM) | 4 (≈ 9.33 µM) | > 64 | 1 (≈ 2.33 µM) | 2 | 4 (≈ 9.33 µM) | 1 (≈ 2.33 µM) | – | 4 | Ratio [21]: 64; Ratio [22]: 4; Ratio [23]: 4
COc1ccc(-c2nn(-c3ccc([N+](=O)[O-])cc3[N+](=O)[O-])cc2/C=N/NC(=N)N)cc1 | 86.5 | 4 (≈ 9.43 µM) | 4 (≈ 9.43 µM) | – | 4 (≈ 9.43 µM) | > 64 | 4 (≈ 9.43 µM) | 8 (≈ 18.9 µM) | – | 4 (≈ 9.43 µM) | 4 (≈ 9.43 µM) | 4 (≈ 9.43 µM) | 8 (≈ 18.9 µM) | > 64 | 2 (≈ 4.71 µM) | – | 8 (≈ 18.9 µM) | 2 (≈ 4.71 µM) | 16 | – | –
N=C(N)N/N=C/c1cn(-c2ccc([N+](=O)[O-])cc2[N+](=O)[O-])nc1-c1ccc(F)cc1 | 61.9 | 4 (≈ 9.7 µM) | 4 (≈ 9.7 µM) | – | 4 (≈ 9.7 µM) | > 64 | 4 (≈ 9.7 µM) | 8 (≈ 19.4 µM) | – | 4 (≈ 9.7 µM) | 4 (≈ 9.7 µM) | 4 (≈ 9.7 µM) | 8 (≈ 19.4 µM) | > 64 | 2 (≈ 4.85 µM) | – | 8 (≈ 19.4 µM) | 4 (≈ 9.7 µM) | 16 | – | –
